High-throughput results (PubChem BioAssay)
UBC13 polyUb: human UBC13 polyubiquitination inhibition | AID 485273 | 0.47% of 330,000 active | inhibition, % at 20 µM | P61088 | UBC13 polyubiquitin chain formation, TR-FRET; in the data active = inhibition above about 45%, passing the limit was not always enough
Mdm2-MdmX inh: human Mdm2/MdmX binding inhibition; O15151+Q00987; SaOS-2 split-luciferase Mdm2/MdmX complementation, luminescence; inhibition, % at 8 µM; 3% of 330,000 active; AID 485346;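 active = inhibition of at least 50% at 8 µM in the primary screen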
XBP1 UPR activ: adaptive UPR (XBP1) activation; CHO-XBP1 luciferase reporter, IRE1-XBP1 UPR activation, luminescence; percent of tunicamycin response, DMSO as zero; activation, % at 20 µM; 0.33% of 330,000 active;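 active = versus positive control, 20 µM dose yields 30% or more activation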;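 note: 100% = tunicamycin at 10 µg/mL and 0% = DMSO only wells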
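Test system: CHO-XBP1 luciferase reporter cells | Buffer or medium: Serum-containing F12 medium, 10% FBS | Schedule: 6 h compound exposure at 37 °C, 5% CO2 | Detection: Steady-Glo luciferase glow luminescence, 10 min after reagent addition | Read-out basis: Activation, % of tunicamycin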
CHOP UPR activ: apoptotic UPR (CHOP) activation | CHO-CHOP luciferase reporter, luminescence; percent of tunicamycin response over DMSO baseline | activation, % at 10 µM | 0.34% of 330,000 active | AID 449763;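 active = at 10 µM dose, activation of 40% or more, normalized to positive control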;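 note: 100% = tunicamycin at 10 µg/mL and 0% = DMSO alone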
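Assay system: CHO cells with stable CHOP pathway luciferase reporter; Buffer or medium: F12 plus 10% serum; Times: 16-18 h cell attachment, then 6 h compound exposure, 37 °C; Signal: luciferase luminescence; Read-out basis: percent activation relative to tunicamycin control; Control set: tunicamycin high control, DMSO low control.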
Apaf-1 inh: blocks human Apaf-1 apoptosome activity; reconstituted apoptosome caspase-3 activity, DEVD-Rh110 fluorescence; 0.71% of 330,000 active; AID 489030; inhibition, % at 20 µM; O14727; active = inhibition of at least 40% at 20 µM;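 note: plate controls were DMSO wells for no effect and DEVD-CHO caspase inhibitor wells for full effect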
Target sequence (O14727 whole entry, looked up): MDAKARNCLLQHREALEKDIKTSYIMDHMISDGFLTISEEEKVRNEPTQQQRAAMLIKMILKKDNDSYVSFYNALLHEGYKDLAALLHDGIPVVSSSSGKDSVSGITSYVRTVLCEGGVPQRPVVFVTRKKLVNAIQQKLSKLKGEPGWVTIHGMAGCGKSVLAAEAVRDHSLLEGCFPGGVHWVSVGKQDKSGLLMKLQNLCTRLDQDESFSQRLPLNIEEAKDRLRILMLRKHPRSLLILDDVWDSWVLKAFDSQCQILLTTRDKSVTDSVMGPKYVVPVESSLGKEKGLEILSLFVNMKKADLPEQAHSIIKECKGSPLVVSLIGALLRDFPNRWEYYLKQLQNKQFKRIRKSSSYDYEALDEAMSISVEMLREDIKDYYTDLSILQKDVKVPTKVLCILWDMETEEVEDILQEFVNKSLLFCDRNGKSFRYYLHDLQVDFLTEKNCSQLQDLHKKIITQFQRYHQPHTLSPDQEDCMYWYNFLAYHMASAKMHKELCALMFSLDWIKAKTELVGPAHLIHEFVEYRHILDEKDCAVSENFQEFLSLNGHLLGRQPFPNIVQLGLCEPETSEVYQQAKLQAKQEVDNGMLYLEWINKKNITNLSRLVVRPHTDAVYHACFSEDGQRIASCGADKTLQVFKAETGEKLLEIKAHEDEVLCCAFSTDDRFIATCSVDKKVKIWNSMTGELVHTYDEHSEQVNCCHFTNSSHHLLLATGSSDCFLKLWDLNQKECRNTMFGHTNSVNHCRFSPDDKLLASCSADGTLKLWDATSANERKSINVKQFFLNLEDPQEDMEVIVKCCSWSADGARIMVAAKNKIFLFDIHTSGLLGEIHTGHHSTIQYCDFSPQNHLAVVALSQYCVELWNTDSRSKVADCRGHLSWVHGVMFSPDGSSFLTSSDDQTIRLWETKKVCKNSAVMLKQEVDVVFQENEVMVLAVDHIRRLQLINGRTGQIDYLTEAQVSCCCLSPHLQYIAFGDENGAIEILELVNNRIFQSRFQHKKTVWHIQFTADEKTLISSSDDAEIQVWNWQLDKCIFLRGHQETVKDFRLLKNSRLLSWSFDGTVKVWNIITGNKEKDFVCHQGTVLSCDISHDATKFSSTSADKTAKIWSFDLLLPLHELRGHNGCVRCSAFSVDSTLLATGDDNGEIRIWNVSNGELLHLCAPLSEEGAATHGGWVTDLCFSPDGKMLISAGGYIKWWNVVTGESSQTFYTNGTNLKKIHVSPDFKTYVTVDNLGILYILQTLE
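System: reconstituted apoptosome with Apaf-1, cytochrome c, caspase-9, procaspase-3, dATP; Signal: Rh110 fluorescence intensity; Schedule: 30 min compound preincubation, 50 min activation, room temperature; Reagent: cytochrome c trigger plus (Z-DEVD)2-Rh110 caspase-3 substrate.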
Mdm2-MdmX conf: confirmation of human Mdm2/MdmX interaction inhibitors; 55% of 10,000 active; inhibition, % at 8 µM; shares compounds with Mdm2-MdmX inh; Mdm2-MdmX binding, luminescent assay; AID 489028; in the data active = inhibition above about 40%
FLuc counter: full-length luciferase inhibition in Mdm2/MdmX counter-screen. 77% of 6,200 active. SaOS-2 full-length luciferase counterscreen, luminescence. inhibition, % at 8 µM. shares compounds with Mdm2-MdmX inh;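 active = mean inhibition at 8 µM reaching about 37%, which flags the compound as non-specific, limit read from the data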;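 note: p53-null SaOS-2 cells with luciferase driven by a doxycycline-inducible promoter; compound on cells about two nights before reading with doxycycline added after day one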
* marks the source's active call; other numbers are inactive results. The list is not random: actives were taken first. Their share in the collection is about 4.1%.

Screening O=c1cc(-c2ccco2)oc2c1ccc1ccccc12 returned UBC13 polyUb 6.0, Mdm2-MdmX inh 29.8, XBP1 UPR activ 0.3, CHOP UPR activ 1.4 and Apaf-1 inh 5.4.
Screening CCCN(CCC)CCNC(=O)C1CCN(Cc2nc(-c3ccc(Cl)cc3)oc2C)CC1 returned UBC13 polyUb 8.3, Mdm2-MdmX inh 87.8*, XBP1 UPR activ 0.5, CHOP UPR activ 2.6, Apaf-1 inh 9.8, Mdm2-MdmX conf 79.3* and FLuc counter 30.3.
COc1ccc(C)cc1Nc1n[n+](-c2ccccc2)c(-c2ccc(N(C)C)cc2)s1 was read as UBC13 polyUb 32.7, Mdm2-MdmX inh 49.6, XBP1 UPR activ 5.2, CHOP UPR activ 26.4 and Apaf-1 inh 38.5.
Screening COc1cccc(/C=N/NC(=O)CNC(=O)/C=C\c2ccccc2)c1O returned UBC13 polyUb -9.9, Mdm2-MdmX inh 35.0, XBP1 UPR activ -0.5, CHOP UPR activ 4.3 and Apaf-1 inh 0.8.
For COc1cccc(NC(=O)Cn2nnc(C(=O)Nc3cc(Cl)ccc3OC)c2N)c1 the results were UBC13 polyUb -11.0, Mdm2-MdmX inh 90.4*, XBP1 UPR activ 0.2, CHOP UPR activ 1.1, Apaf-1 inh -18.3, Mdm2-MdmX conf 49.2* and FLuc counter 21.9.
Cn1c(=O)c(Nc2ccc(Cl)cc2)c2c3c(cccc31)C(=O)c1ccccc1-2 was read as UBC13 polyUb -87.9, Mdm2-MdmX inh 50.7*, XBP1 UPR activ -2.0, CHOP UPR activ 0.9, Apaf-1 inh 9.9 and Mdm2-MdmX conf 15.0.
For Clc1cccc(Cl)c1/C=N/Nc1c(Cl)cncc1Cl the results were UBC13 polyUb 4.7, Mdm2-MdmX inh 64.9*, XBP1 UPR activ 2.3, CHOP UPR activ 0.5, Apaf-1 inh 5.0, Mdm2-MdmX conf 64.2* and FLuc counter 22.0.
Screening CCN1C/C(=C/c2ccc(OC)c(O)c2)C(=O)/C(=C/c2ccc(OC)c(O)c2)C1 returned UBC13 polyUb -21.2, Mdm2-MdmX inh 99.9*, XBP1 UPR activ -7.8, CHOP UPR activ 38.0, Apaf-1 inh 9.5, Mdm2-MdmX conf 99.7* and FLuc counter 41.0*.
`O=C(/C=C/c1ccc2ccccc2n1)N1CCN(S(=O)(=O)c2ccc(F)cc2)CC1` gave UBC13 polyUb -4.9, Mdm2-MdmX inh 61.0*, XBP1 UPR activ -2.9, CHOP UPR activ 0.5, Apaf-1 inh -0.1, Mdm2-MdmX conf 76.1* and FLuc counter 35.1.
Screening O=C(CSc1nnc(-c2ccccc2)c2ccccc12)NCCN1C(=O)CSC1=O returned UBC13 polyUb 1.9, Mdm2-MdmX inh 22.0, XBP1 UPR activ -1.4, CHOP UPR activ 0.8 and Apaf-1 inh -0.4.
CC(C)[C@H](NC(=O)[C@@H]1Cc2c([nH]c3ccccc23)C2c3ccccc3C(=O)N21)C(=O)N1CCC[C@@H]1C(=O)O (some centres not stated) was read as UBC13 polyUb -0.4, Mdm2-MdmX inh 8.0, XBP1 UPR activ -2.4, CHOP UPR activ 3.4 and Apaf-1 inh -7.4.
CC(C)c1nnc(NC(=O)c2ccc3c(c2)OCO3)s1 was read as UBC13 polyUb 0.7, Mdm2-MdmX inh -5.2, XBP1 UPR activ -10.2, CHOP UPR activ -5.3 and Apaf-1 inh 2.1.
For O=C(Cn1cnc2cc([N+](=O)[O-])ccc2c1=O)Nc1cccc(S(=O)(=O)N2CCOCC2)c1 the results were UBC13 polyUb -5.1, Mdm2-MdmX inh 61.4*, XBP1 UPR activ -3.4, CHOP UPR activ 0.7, Apaf-1 inh -8.5 and Mdm2-MdmX conf 7.9.
COc1ccc(C(=O)NCC(=O)NCC2COc3ccccc3O2)cc1 (configuration not stated) was read as UBC13 polyUb 1.5, Mdm2-MdmX inh 18.3, XBP1 UPR activ 0.1, CHOP UPR activ -0.4 and Apaf-1 inh -9.8.
Screening COc1ccc(CCN2C(=O)c3cccc4cccc(c34)C2=O)cc1OC returned UBC13 polyUb 7.7, Mdm2-MdmX inh 35.6, XBP1 UPR activ 3.0, CHOP UPR activ 0.1 and Apaf-1 inh -2.9.
`Cc1onc(-c2ccccc2Cl)c1C(=O)O/N=C(\N)c1ccc([N+](=O)[O-])o1` gave UBC13 polyUb -2.3, Mdm2-MdmX inh 60.4*, XBP1 UPR activ -4.0, CHOP UPR activ 5.9, Apaf-1 inh 2.8, Mdm2-MdmX conf 39.5 and FLuc counter 70.5*.
`Cc1ccc(S(=O)(=O)N2CCC(C(=O)NNC(=O)c3ccccc3O)CC2)cc1C` gave UBC13 polyUb 14.7, Mdm2-MdmX inh 53.2*, XBP1 UPR activ -2.7, CHOP UPR activ -0.8, Apaf-1 inh 8.2, Mdm2-MdmX conf 49.9* and FLuc counter 46.4*.
CC1CCCCN1C(=O)c1ccc(C(=O)c2ccccc2)cc1 (configuration not stated) was read as UBC13 polyUb 2.2, Mdm2-MdmX inh -14.3, XBP1 UPR activ 1.2, CHOP UPR activ 0.3 and Apaf-1 inh 14.2.
`CCOC(=O)NC(=O)/C(C#N)=C(/C)N(C)C` gave UBC13 polyUb -1.0, Mdm2-MdmX inh -6.3, XBP1 UPR activ -2.1, CHOP UPR activ 0.7 and Apaf-1 inh 11.1.
CN(CC(=O)NCCc1ccccc1)Cc1ccco1 was read as UBC13 polyUb 4.6, Mdm2-MdmX inh 13.8, XBP1 UPR activ 1.8, CHOP UPR activ 6.6 and Apaf-1 inh -1.2.
For CCOc1ccccc1-c1nc(-c2ccc(NC(=O)Cc3ccc(OC)cc3)cc2)no1 the results were UBC13 polyUb -6.1, Mdm2-MdmX inh 57.2*, XBP1 UPR activ 5.0, CHOP UPR activ 3.0, Apaf-1 inh 4.7 and Mdm2-MdmX conf 37.0.
`COc1ccccc1-c1nnc(SCc2nc3ccccc3s2)n1C` gave UBC13 polyUb -0.6, Mdm2-MdmX inh -9.8, XBP1 UPR activ -2.0, CHOP UPR activ 0.7 and Apaf-1 inh -6.5.
COc1cccc(C(=O)Nc2ccc(NC(=O)C3C4C=CC(C4)C3C(=O)O)cc2)c1 (configuration not stated) was read as UBC13 polyUb -0.1, Mdm2-MdmX inh 14.0, XBP1 UPR activ 0.1, CHOP UPR activ 3.5 and Apaf-1 inh 3.3.
`OC1(C(F)(F)F)CC(c2ccc3ccccc3c2)=NO1` (configuration not stated) gave UBC13 polyUb 6.1, Mdm2-MdmX inh 18.8, XBP1 UPR activ -1.8, CHOP UPR activ 3.0 and Apaf-1 inh -14.2.
For O=[N+]([O-])c1ccc(N2CCN(c3cccc(Cl)c3)CC2)cn1 the results were UBC13 polyUb -17.8, Mdm2-MdmX inh -3.2, XBP1 UPR activ 0.8, CHOP UPR activ 1.8 and Apaf-1 inh 6.8.
